Experimental data reported in ChEMBL document CHEMBL4402601, “Discovery of a Silicon-Containing Pan-Genotype Hepatitis C Virus NS5A Inhibitor” (J Med Chem, 2020).

What was measured:
[1] = Drug distribution in rat plasma at 10 mg/kg, po incubated for 3 hrs by UPLC-MS/MS analysis; type: ADME, organism-based
Method in brief: (§1)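 Oral dosing in mice and rats; compound measured in plasma and liver by UPLC-MS/MS at each time point, n = 3 (mean ± SD). LPR is mean liver concentration divided by mean plasma concentration.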

[2] = Metabolic stability in rat liver microsomes assessed as compound remaining at 1 uM incubated for 60 mins by UPLC-MS/MS analysis; type: ADME, Microsome; details: read-out: Stability
Method in brief: (§2)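 Pooled mouse, rat or human liver microsomes (0.5 mg/mL) with 1 μM compound, 1 mM NADPH, 5 mM MgCl₂ and 100 mM potassium phosphate pH 7.4. Pre-incubated 5 min at 37 °C, started with NADPH, then run 60 min at 37 °C. Quenched with ice-cold acetonitrile containing internal standard; parent remaining measured by UPLC-MS/MS.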

[3] = Toxicity in mouse assessed as increase in cholesterol level at 300 mg/kg, po administered for 14 days and measured on day 14; type: organism-based; details: in vivo, 336 h
Method in brief: (§3)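 Mice randomised after acclimation into two groups of 5 males and 5 females. Compound at 300 mg/kg or vehicle alone given once daily by oral gavage for 14 days. Clinical signs observed daily. Body weight and food intake recorded on day 1, then twice weekly. Animals killed after the 14th dose.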

[4] = tested on: Hepatitis C virus; assay: Antiviral activity against Hepatitis C virus subtype 1a H77 subgenomic replicon expressing NS5A infected in human HuH7 cells assessed as reduction in viral replication incubated for 3 days by luciferase reporter gene assay; type: functional, organism-based, Hepacivirus hominis; details: subtype 1a H77, Huh-7, 72 h
Method in brief: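 HCV replicon cell assay; inhibition of replication read as decrease in luciferase signal. Percent inhibition computed at each compound concentration; EC50 (pM) from nonlinear regression fit to a 4-parameter logistic equation. Values are means of triplicate wells, with each experiment run at least twice.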

[5] = Clearance in mouse plasma at 2 mg/kg, iv by UPLC-MS/MS analysis; type: ADME, organism-based
Method in brief: (§4)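 Overnight-fasted mice dosed iv once at 2 mg/kg. Vehicle was 2:2:96 (v/v) alcohol : Tween 80 : glucose injection diluted 2.5 times with 10% glucose injection. Plasma concentration measured by UPLC-MS/MS.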

[6] = Drug distribution in rat liver at 10 mg/kg, po incubated for 3 hrs by UPLC-MS/MS analysis; type: ADME, organism-based; details: read-out: Drug uptake; method in brief: as §1
[7] = Toxicity in mouse assessed as effect on hematological parameters at 300 mg/kg, po administered for 14 days and measured on day 14; type: organism-based; details: in vivo, 336 h; method in brief: as §3
[8] = Cmax in mouse at 10 mg/kg, po by UPLC-MS/MS analysis; type: ADME, organism-based; parameters: dose 10 mg/kg, route oral; details: in vivo
Method in brief: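 Overnight-fasted mice given a single 10 mg/kg oral dose in 2:2:96 (v/v) alcohol : Tween 80 : glucose injection. Plasma levels by UPLC-MS/MS. Bioavailability derived against a 2 mg/kg iv arm using the same formulation diluted 2.5 times with 10% glucose injection.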

[9] = Drug distribution in mouse plasma at 10 mg/kg, po incubated for 3 hrs by UPLC-MS/MS analysis; type: ADME, organism-based; method in brief: as §1
[10] = tested on: Hepatitis C virus; assay: Resistance index, ratio of EC50 for Hepatitis C virus subtype 1a H77 subgenomic replicon expressing NS5A L31M mutant infected in human HuH7 cells to EC50 for Hepatitis C virus subtype 1a H77 subgenomic replicon expressing NS5A infected in human HuH7 cells; type: functional, Hepacivirus hominis
Method in brief: (§5)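 NS5A resistance-associated variants introduced into GT1a-H77 or GT1b-Con1 replicons. In transient assays, each variant replicon was electroporated into a Huh-7-derived cell line. Inhibition measured as drop in luciferase signal. Percent inhibition computed per concentration; EC50 from 4-parameter logistic nonlinear fit. Fold resistance is variant EC50 relative to the matching reference replicon.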

[11] = Drug distribution in mouse liver at 10 mg/kg, po incubated for 3 hrs by UPLC-MS/MS analysis; type: ADME, organism-based; details: read-out: Drug uptake; method in brief: as §1
[12] = Metabolic stability in human liver microsomes assessed as compound remaining at 1 uM incubated for 60 mins by UPLC-MS/MS analysis; type: ADME, Microsome; details: read-out: Stability; method in brief: as §2
[13] = Ratio of drug distribution in rat liver to drug distribution in rat plasma measured after 8 hrs by UPLC-MS/MS analysis; type: ADME, cell-free; method in brief: as §1
[14] = tested on: Hepatitis C virus; assay: Antiviral activity against Hepatitis C virus subtype 1a H77 subgenomic replicon expressing NS5A Q30E mutant infected in human HuH7 cells assessed as reduction in viral replication incubated for 3 days by luciferase reporter gene assay; type: functional, organism-based, Hepacivirus hominis; details: subtype 1a H77, Huh-7, 72 h; method in brief: as §5
[15] = Half life in dog at 5 mg/kg, po by UPLC-MS/MS analysis; type: ADME, organism-based, Canis lupus familiaris; details: in vivo
[16] = Half life in mouse at 2 mg/kg, iv by UPLC-MS/MS analysis; type: ADME, organism-based; details: in vivo; method in brief: as §4

COC(=O)N[C@H](C(=O)N1CCC[C@H]1C(=O)Nc1ccc([C@@H]2CC[C@@H](c3ccc(NC(=O)[C@@H]4CCCN4C(=O)[C@@H](NC(=O)OC)[C@@H](C)OC)cc3)N2c2cc(F)c(N3CC[Si](C)(C)CC3)c(F)c2)cc1)[C@@H](C)OC
concentration at 3 h [1]: 45.2 ng/mL | remaining at 1 h, 1 µM [2]: 76.3% | Activity [3]: Non-Toxic | EC50 [4]: 0.0012 nM | clearance [5]: 1.67 mL/min/kg | concentration at 3 h [6]: 1110 ng/g | Activity [7]: Non-Toxic | Cmax [8]: 454 ng/mL | concentration at 3 h [9]: 308 ng/mL | Ratio EC50 [10]: 9.9 | concentration at 3 h [11]: 1580 ng/g | remaining at 1 h, 1 µM [12]: 80.9% | Kp at 8 h [13]: 10.7 | EC50 [14]: 0.216 nM | half-life [15]: 21.2 h | half-life [16]: 12.2 h
